Assay [1] concerns the target Protein kinase C iota type (Homo sapiens) (UniProt P41743). Kind of assay: Binding affinity to wild-type human partial length PRKCI (H215 to V587 residues) expressed in HEK293 cells at 1 uM by Kinomescan method relative to control. In kind it is cell-based.
Assay [2] deals with Dual specificity testis-specific protein kinase 1 (Homo sapiens) (UniProt Q15569). Kind of assay: Binding affinity to wild-type human full length TESK1 (R37 to S626 residues) expressed in Escherichia coli BL21 at 1 uM by Kinomescan method relative to control. The essentials:
(§1)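 Kinome-wide competition binding panel run by an outside provider, with each compound tested at a single concentration. Activity is read against the kinase panel.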

Assay [3] deals with Casein kinase I isoform epsilon (Homo sapiens) (UniProt P49674). In words: Binding affinity to wild-type human full length CSNK1E (M1 to K416 residues) expressed in Escherichia coli BL21 at 1 uM by Kinomescan method relative to control. The essentials:
(§2)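 Run as one kinome-wide competition binding panel with each compound at a single fixed concentration. Results were plotted as a kinome-wide selectivity map.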

A further assay addresses T1, Aurora kinase C (Homo sapiens, UniProt Q9UQB9).
T1 sequence (Q9UQB9 whole entry): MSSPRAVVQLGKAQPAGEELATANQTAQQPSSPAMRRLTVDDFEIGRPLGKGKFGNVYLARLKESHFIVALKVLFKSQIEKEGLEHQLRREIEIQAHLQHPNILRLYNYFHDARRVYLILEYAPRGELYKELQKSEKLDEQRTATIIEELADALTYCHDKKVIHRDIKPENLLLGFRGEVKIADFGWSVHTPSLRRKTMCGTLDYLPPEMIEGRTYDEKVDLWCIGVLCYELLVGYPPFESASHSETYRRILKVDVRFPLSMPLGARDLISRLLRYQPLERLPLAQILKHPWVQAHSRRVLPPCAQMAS
Kind of assay: Inhibition of recombinant full length GST-tagged human Aurora C expressed in baculovirus expression system by Z'LYTE assay. The essentials:
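Biochemical IC50 from a Z'LYTE kinase assay, with ATP at the Km for each kinase. Values are reported with standard error.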

The subject of another assay is HEK293. Kind of assay: Cytotoxicity against human HEK293 cells assessed as reduction in cell viability after 72 hrs by CellTiter-Glo assay. In kind it is cell-based. Conditions: HEK293, 72 h. The essentials:
(§3)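 Cells were treated across a dose-response range for 72 h, and viability was read by CellTiter-Glo luminescence. Measurements were made in triplicate and reported with standard error.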
(In general: ATP-based viability assays read luminescence as a measure of living cells.)

Assay [4] addresses Protein-tyrosine kinase 2-beta (Homo sapiens) (UniProt Q14289). In words: Binding affinity to wild-type human full length PYK2 (M1 to E967 residues) expressed in Escherichia coli BL21 at 1 uM by Kinomescan method relative to control. Put shortly: as §1
Assay [5] concerns the target Epidermal growth factor receptor (Homo sapiens) (UniProt P00533). Kind of assay: Binding affinity to wild-type human partial length EGFR (R669 to V1011 residues) expressed in Escherichia coli BL21 at 1 uM by Kinomescan method relative to control.
The target of assay [6] is Serine/threonine-protein kinase N1 (Homo sapiens) (UniProt Q16512). In words: Binding affinity to wild-type human partial length PKN1 (E598 to C948 residues) expressed in Escherichia coli BL21 at 1 uM by Kinomescan method relative to control.
Serine/threonine-protein kinase N1 (Homo sapiens), sequence (Q16512 2-942 limits assumed): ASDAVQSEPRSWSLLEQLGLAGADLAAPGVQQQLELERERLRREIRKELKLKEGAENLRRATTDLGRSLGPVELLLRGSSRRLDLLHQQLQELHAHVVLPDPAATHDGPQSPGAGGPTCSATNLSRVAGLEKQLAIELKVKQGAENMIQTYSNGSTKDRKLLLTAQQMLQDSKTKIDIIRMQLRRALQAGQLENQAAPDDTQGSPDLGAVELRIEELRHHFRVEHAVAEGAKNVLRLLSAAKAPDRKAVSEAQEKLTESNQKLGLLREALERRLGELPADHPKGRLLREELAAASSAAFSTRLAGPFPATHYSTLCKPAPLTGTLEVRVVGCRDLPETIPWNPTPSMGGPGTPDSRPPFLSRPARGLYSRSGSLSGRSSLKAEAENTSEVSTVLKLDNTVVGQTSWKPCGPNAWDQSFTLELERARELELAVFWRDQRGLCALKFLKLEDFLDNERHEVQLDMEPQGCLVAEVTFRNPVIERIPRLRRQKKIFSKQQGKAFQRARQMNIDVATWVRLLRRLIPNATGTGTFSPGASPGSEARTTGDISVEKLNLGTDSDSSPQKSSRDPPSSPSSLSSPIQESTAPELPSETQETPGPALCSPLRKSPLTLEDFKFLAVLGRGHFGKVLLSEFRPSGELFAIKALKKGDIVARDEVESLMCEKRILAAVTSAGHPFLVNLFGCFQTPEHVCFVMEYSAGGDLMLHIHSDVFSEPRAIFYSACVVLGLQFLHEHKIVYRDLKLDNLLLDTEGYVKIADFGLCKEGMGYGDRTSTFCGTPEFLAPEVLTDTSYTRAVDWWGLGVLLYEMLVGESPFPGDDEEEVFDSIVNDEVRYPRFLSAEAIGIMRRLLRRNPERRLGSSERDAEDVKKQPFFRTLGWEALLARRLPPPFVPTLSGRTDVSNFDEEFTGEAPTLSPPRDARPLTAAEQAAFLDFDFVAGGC
The target of assay [7] is MAP kinase-activated protein kinase 2 (Homo sapiens) (UniProt P49137). In words: Binding affinity to wild-type human partial length MAPKAPK2 (V48 to D345 residues) expressed in Escherichia coli BL21 at 1 uM by Kinomescan method relative to control.
MAP kinase-activated protein kinase 2 (Homo sapiens), sequence (P49137 whole entry, looked up, the tested form may be a part): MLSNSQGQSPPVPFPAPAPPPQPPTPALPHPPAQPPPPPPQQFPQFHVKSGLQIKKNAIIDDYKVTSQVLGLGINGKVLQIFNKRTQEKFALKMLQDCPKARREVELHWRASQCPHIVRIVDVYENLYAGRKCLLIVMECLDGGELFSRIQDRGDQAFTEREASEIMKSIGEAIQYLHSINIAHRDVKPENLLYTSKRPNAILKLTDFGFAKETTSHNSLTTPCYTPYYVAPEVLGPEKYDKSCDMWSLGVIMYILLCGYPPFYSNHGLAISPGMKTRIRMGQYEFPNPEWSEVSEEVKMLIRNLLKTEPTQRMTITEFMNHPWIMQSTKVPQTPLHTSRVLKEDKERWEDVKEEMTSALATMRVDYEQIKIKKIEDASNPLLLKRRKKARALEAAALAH
The target of assay [8] is Atypical kinase COQ8A, mitochondrial (Homo sapiens) (UniProt Q8NI60). In words: Binding affinity to wild-type human […] ADCK3 (M280 to Q647 residues) expressed in Escherichia coli BL21 at 1 uM by Kinomescan method relative to control.
Atypical kinase COQ8A, mitochondrial (Homo sapiens), sequence (Q8NI60 163-647 limits assumed): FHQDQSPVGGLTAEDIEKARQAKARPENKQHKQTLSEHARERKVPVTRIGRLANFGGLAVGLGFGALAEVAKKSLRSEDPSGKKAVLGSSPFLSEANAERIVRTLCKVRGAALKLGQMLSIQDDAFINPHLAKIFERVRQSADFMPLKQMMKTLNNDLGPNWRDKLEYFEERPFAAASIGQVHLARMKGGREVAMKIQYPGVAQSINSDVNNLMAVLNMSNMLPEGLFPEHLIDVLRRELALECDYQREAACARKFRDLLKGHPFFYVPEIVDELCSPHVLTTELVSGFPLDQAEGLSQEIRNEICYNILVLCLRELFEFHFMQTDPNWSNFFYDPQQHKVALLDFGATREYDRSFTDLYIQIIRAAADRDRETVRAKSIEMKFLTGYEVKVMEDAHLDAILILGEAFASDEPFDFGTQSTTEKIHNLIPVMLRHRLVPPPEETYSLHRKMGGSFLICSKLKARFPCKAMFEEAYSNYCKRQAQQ
Assay [9] addresses RAC-gamma serine/threonine-protein kinase (Homo sapiens) (UniProt Q9Y243). Kind of assay: Binding affinity to wild-type human partial length AKT3 expressed in Escherichia coli BL21 at 1 uM by Kinomescan method relative to control. The essentials: as §1
Assay [10] deals with Mitogen-activated protein kinase 3 (Homo sapiens) (UniProt P27361). Kind of assay: Binding affinity to wild-type human full length ERK1 (M1 to P379 residues) expressed in Escherichia coli BL21 at 1 uM by Kinomescan method relative to control. Put shortly:
as §2

For assay [11], the system named is HCT-116. Kind of assay: Cytotoxicity against human HCT116 cells assessed as reduction in cell viability up to 33.3 uM after 72 hrs by CellTiter-Glo assay relative to control. Format: functional.
Another assay has as its system PC-3. Kind of assay: Cytotoxicity against human PC3 cells assessed as reduction in cell viability up to 33.3 uM after 72 hrs by CellTiter-Glo assay relative to control. Format: functional.
Assay [12] has as its system HCT-116. In words: Cytotoxicity against human HCT116 cells assessed as reduction in cell viability after 72 hrs by CellTiter-Glo assay. Format: functional, cell-based. Conditions: HCT-116, 72 h. The essentials: as §3

Casein kinase I isoform epsilon (Homo sapiens), sequence (P49674 whole entry, looked up, the tested form may be a part, canonical isoform): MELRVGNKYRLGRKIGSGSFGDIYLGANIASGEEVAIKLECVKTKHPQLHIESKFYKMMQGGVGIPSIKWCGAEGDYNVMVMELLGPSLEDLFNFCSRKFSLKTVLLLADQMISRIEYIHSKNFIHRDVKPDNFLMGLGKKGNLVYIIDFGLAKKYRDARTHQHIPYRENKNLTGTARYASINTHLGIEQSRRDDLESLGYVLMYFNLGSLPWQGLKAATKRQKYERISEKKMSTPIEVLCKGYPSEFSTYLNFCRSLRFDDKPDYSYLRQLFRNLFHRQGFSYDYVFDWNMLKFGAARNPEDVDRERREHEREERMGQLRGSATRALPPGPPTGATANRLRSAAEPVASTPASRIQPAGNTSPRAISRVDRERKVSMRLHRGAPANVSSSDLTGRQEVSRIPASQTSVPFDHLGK
Protein kinase C iota type (Homo sapiens), sequence (P41743 whole entry, the tested form may be a part): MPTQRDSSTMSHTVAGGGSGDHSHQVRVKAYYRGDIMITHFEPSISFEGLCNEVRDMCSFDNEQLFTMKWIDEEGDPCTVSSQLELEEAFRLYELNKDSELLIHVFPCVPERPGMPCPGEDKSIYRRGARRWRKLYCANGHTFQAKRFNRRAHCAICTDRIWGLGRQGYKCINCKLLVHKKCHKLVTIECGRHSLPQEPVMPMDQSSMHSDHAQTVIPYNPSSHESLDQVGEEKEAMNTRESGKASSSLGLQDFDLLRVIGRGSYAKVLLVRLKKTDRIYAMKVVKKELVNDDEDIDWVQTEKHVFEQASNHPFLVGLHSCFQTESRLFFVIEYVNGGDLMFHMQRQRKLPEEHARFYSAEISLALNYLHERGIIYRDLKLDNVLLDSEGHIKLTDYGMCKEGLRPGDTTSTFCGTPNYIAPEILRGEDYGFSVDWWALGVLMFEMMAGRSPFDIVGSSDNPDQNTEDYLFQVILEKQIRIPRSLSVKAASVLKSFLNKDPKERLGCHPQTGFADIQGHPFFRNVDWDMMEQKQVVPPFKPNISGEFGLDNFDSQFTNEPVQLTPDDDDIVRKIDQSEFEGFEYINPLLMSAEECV
Dual specificity testis-specific protein kinase 1 (Homo sapiens), sequence (Q15569 whole entry, looked up, the tested form may be a part): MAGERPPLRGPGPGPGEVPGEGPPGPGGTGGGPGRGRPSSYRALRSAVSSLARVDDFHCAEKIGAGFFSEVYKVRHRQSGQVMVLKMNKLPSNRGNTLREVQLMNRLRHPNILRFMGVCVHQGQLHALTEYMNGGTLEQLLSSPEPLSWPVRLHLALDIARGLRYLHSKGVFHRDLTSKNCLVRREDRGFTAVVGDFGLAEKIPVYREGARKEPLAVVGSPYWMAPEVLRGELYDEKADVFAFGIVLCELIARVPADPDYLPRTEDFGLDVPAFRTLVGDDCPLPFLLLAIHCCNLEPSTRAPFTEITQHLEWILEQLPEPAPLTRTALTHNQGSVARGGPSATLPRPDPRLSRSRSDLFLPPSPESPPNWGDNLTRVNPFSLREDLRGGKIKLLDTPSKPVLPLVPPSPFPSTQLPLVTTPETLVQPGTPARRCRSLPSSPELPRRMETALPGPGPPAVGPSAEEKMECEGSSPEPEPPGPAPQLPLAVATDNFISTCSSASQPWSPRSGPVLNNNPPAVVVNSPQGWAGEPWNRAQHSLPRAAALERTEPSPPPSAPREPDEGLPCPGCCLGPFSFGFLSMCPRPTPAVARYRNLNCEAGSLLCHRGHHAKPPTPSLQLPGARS
Mitogen-activated protein kinase 3 (Homo sapiens), sequence (P27361 whole entry, the tested form may be a part): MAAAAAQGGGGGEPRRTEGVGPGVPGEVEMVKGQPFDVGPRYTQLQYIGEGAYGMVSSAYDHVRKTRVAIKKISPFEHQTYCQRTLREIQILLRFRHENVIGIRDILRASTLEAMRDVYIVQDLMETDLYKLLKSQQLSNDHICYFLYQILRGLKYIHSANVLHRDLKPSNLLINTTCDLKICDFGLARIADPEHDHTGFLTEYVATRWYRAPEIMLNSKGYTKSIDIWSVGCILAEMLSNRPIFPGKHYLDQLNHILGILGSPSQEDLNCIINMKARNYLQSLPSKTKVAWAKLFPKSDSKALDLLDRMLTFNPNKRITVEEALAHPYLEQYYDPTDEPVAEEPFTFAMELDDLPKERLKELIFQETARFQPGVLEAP
Protein-tyrosine kinase 2-beta (Homo sapiens), sequence (Q14289 whole entry, looked up, the tested form may be a part): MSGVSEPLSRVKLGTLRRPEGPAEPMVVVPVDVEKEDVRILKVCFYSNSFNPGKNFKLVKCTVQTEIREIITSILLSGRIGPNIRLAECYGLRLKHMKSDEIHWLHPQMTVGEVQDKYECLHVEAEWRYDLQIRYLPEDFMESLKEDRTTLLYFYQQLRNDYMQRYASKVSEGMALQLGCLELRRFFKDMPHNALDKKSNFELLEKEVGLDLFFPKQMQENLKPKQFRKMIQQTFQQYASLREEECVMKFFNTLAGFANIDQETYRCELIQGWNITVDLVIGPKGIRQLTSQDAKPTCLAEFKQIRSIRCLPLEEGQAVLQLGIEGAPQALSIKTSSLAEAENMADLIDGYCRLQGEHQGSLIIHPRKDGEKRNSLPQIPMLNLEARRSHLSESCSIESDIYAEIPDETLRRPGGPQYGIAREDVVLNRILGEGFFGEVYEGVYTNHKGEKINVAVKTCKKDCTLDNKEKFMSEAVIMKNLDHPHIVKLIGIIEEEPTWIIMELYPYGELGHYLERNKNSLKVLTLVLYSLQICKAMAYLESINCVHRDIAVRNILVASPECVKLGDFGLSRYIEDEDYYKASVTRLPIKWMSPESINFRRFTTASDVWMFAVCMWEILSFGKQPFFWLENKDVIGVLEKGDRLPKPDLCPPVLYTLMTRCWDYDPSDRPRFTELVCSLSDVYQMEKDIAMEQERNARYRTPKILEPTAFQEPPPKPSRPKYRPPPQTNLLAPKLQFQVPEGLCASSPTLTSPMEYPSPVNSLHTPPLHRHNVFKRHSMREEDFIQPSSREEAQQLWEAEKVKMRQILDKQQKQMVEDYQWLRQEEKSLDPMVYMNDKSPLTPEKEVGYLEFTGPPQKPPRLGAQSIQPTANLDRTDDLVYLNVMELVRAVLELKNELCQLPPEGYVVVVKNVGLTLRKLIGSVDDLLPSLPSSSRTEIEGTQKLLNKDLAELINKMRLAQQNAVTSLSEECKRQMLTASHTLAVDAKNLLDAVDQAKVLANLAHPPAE

On to `CCC(=O)Nc1ccc(C(=O)Nc2ccc(Nc3ncc4c(n3)N(C)c3ccc(C)cc3C(=O)N4C)cc2)cc1`, for which the Activity in assay [1] is 66%; in assay [2] it was 100%; in assay [3], 94%; in [4], 95%; in assay [5] it was 69%; in [6], 100%. Moreover, the Activity stood at 100% in assay [7], 96% in assay [8], 100% in assay [9] and 95% in [10]. Further, the figures for the IC50 on Aurora kinase C and in the assay on HEK293 were 53 nM and 100 nM, respectively.
Consider `C=CC(=O)Nc1ccc(C(=O)Nc2ccc(Nc3ncc4c(n3)N(C)c3ccc(C)cc3C(=O)N4C)cc2)cc1`, for which the Activity in assay [1] worked out at 87%; in assay [2], 100%; in [3], 100%; in the assay on HCT-116 [11], 50%; in the assay with PC-3 it was 50%; in assay [4], 97%. Besides, the Activity in assay [5] was found to be 83%; in assay [6], 82%; in assay [7], 98%; in assay [8], 99%; in [9], 83%; in assay [10], 100%. Moreover, the IC50 at Aurora kinase C stood at 63 nM; with HCT-116 [12], 845 nM.

The IC50 is the point on the concentration scale where inhibition reaches its midpoint.

These data come from ChEMBL document CHEMBL4184148 (Bioorg Med Chem Lett, 2017).
